What was measured:
[1] = Cmax in Sprague-Dawley rat at 250 mg/kg, po administered via gavage after 24 hrs using nanosuspension formulation by LC-MS/MS analysis; type: ADME, organism-based; parameters: route oral, time 24 hrs, dose 250 mg/kg; conditions: in vivo
Summary of the method: (§1)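 Single oral gavage dose to male Sprague Dawley rats, 3 per dose level. Vehicles were a standard suspension in 5% HPMC (125, 250, 500 or 1000 mg/kg) or a nanosuspension (API:polymer 4:1), with stock diluted in vehicle on the day of dosing (100, 250 or 500 mg/kg). Blood was sampled at time points from 0.5 to 24 h.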

[2] = Intrinsic clearance in cynomolgus monkey liver microsomes at 1 uM after 5 to 60 mins in presence of NADPH by LC-MS/MS analysis; type: ADME, Macaca fascicularis, Microsome; conditions: time 5-60 min, read-out: CLH
[3] = Displacement of 3-[3H] 1-(azetidin-1-yl)-2-[6-(4-fluoro-3-methyl-phenyl)pyrrolo[3,2-b]pyridin-1-yl]ethanone from GluN1a/GluN2B receptor in […] measured after 2 hrs by liquid scintillation counting method; type: tissue-based, Cortex
[4] = Cmax in Sprague-Dawley rat at 100 mg/kg, po administered via gavage after 24 hrs using nanosuspension formulation by LC-MS/MS analysis; type: ADME, organism-based; parameters: route oral, dose 100 mg/kg, time 24 hrs; conditions: in vivo; summary of the method: as §1
[5] = Cmax in Sprague-Dawley rat at 500 mg/kg, po administered via gavage after 24 hrs using nanosuspension formulation by LC-MS/MS analysis; type: ADME, organism-based; parameters: route oral, time 24 hrs, dose 500 mg/kg; conditions: in vivo; summary of the method: as §1
[6] = Cmax in Sprague-Dawley rat at 2.5 mg/kg, po by LC-MS/MS analysis; type: ADME, organism-based; parameters: route oral, dose 2.5 mg/kg; conditions: in vivo
Summary of the method: (§2)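 Rat PK with IV and PO dosing, n=3. The usual doses were 0.5 mg/kg IV and 2.5 mg/kg PO in 20% HP-β-CD. One compound was instead given at 0.1 mg/kg IV and 0.5 mg/kg PO.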

[7] = Tmax in Sprague-Dawley rat at 125 mg/kg, po administered via gavage after 24 hrs using HPMC formulation by LC-MS/MS analysis; type: ADME, organism-based; conditions: in vivo
Summary of the method: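 Single oral gavage of a 5% HPMC suspension at 125, 250, 500 or 1000 mg/kg to male Sprague Dawley rats, 3 per group. Plasma was sampled at 6 time points from 0.5 to 24 h.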

[8] = Ex vivo receptor occupancy at GluN2B in Sprague-Dawley rat assessed as 3-[3H] 1-(azetidin-1-yl)-2-[6-(4-fluoro-3-methyl-phenyl)pyrrolo[3,2-b]pyridin-1-yl]-ethanone labelling at 3 mg/kg, po measured after 2 hrs by autoradiography; type: functional
Summary of the method: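 Rats dosed orally at 3 mg/kg in 20% HP-β-CD; brains taken at 0.5, 2 and 6 h. Ex vivo autoradiography of brain slices with the ³H pyrrolo[3,2-b]pyridine GluN2B tracer. Labelling expressed relative to matching brain areas of vehicle-treated animals; n=2, ± SEM.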

[9] = Negative allosteric modulation of human GluN1a/GluN2D receptor expressed in CHO cells assessed as inhibition of glutamate and glycine-induced calcium flux preincubated for 5 mins followed by glutamate and glycine addition and measured after 5 mins by calcium 5 dye based FLIPR assay; type: cell-based
Summary of the method: (§3)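 Tet-On CHO T-Rex cells expressing hGluN1a with GluN2A, 2B, 2C or 2D, plated at 20,000 cells/well and induced 24 h before the assay in the presence of ketamine. Cells loaded 1 h at room temperature with Calcium 5 dye, pH 7.4 HEPES buffer. Compound added 5 min, then glutamate (~EC80) plus 10 µM glycine for 5 min; FLIPR fluorescence normalized to control wells. Three independent runs in duplicate (two for some).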

[10] = Clearance in dog at 0.1 mg/kg, iv by LC-MS/MS analysis; type: ADME, organism-based, Canis lupus familiaris; conditions: in vivo
[11] = AUC (infinity) in Sprague-Dawley rat at 0.5 mg/kg, iv by LC-MS/MS analysis; type: ADME, organism-based; parameters: route intravenous, time infinity, dose 0.5 mg/kg; conditions: in vivo; summary of the method: as §2
[12] = Tmax in dog at 0.5 mg/kg, po by LC-MS/MS analysis; type: ADME, organism-based, Canis lupus familiaris; conditions: in vivo
[13] = (§4) Ratio of Cmax in Sprague-Dawley rat at 500 mg/kg/day, po administered as nanosuspension measured for 14 days to EC70 for ex vivo receptor occupancy at GluN2B in po dosed Sprague-Dawley rat assessed as 3-[3H] 1-(azetidin-1-yl)-2-[6-(4-fluoro-3-methyl-phenyl)pyrrolo[3,2-b]pyridin-1-yl]-ethanone labelling; type: ADME, organism-based; conditions: 336 h
[14] = as §4, with “125 mg/kg,” for “500 mg/kg/day,”, “via gavage after 24 hrs using HPMC formulation by LC-MS/MS analysis” for “as nanosuspension measured for 14 days”; type: ADME, organism-based
[15] = Drug level in Sprague-Dawley rat brain cerebellum at 0.03 mg/kg, iv after 30 min by LC-MS/MS analysis; type: ADME, organism-based; conditions: read-out: Drug uptake
Summary of the method: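 Single i.v. dose of 0.03 mg/kg in 50% (w/v) PEG/water, pH 7.4; rats n=3 per group, killed at 5, 10, 30, 60 and 120 min. Cerebellum, cortex, striatum and hippocampus dissected, weighed and homogenized; drug quantified by LC-MS/MS and normalized to tissue weight. P<0.05 taken as significant versus cerebellum.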

[16] = AUC (infinity) in Sprague-Dawley rat at 2.5 mg/kg, po by LC-MS/MS analysis; type: ADME, organism-based; parameters: time infinity, route oral, dose 2.5 mg/kg; conditions: in vivo; summary of the method: as §2
[17] = molecular target: T1, Cytochrome P450 3A4 (Homo sapiens, UniProt P08684); assay: Inhibition of CYP3A4 in human liver microsomes using nifedipine as substrate measured after 15 mins by LC-MS/MS analysis; type: ADME
T1 sequence (P08684 whole entry, canonical isoform): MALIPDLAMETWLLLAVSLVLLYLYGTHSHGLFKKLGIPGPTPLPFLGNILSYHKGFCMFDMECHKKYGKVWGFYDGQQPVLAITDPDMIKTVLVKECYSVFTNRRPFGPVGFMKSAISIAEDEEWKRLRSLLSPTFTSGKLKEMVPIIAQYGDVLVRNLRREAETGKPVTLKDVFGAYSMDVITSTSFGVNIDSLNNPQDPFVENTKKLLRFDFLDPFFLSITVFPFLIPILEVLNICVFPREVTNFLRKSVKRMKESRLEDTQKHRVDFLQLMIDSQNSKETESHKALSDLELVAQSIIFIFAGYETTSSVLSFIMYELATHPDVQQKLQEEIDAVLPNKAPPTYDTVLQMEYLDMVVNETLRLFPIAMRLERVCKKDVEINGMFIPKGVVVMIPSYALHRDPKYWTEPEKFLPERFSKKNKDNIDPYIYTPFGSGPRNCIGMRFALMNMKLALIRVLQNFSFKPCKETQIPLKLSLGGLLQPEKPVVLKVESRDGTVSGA
Summary of the method: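 Human liver microsomes incubated with isoform-specific probe substrates and the test compound at concentrations up to 20 µM. IC50 derived from inhibition of metabolite formation; mean of two independent experiments, with known specific inhibitors as positive controls.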

[18] = molecular target: T1, Cytochrome P450 3A4; assay: Time-dependent inhibition of CYP3A4 in human liver microsomes at 10 uM using midazolam as substrate by LC-MS/MS analysis; type: ADME
Summary of the method: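 CYP3A4 time-dependent inhibition in human liver microsomes. The compound (0.4 to 10 μM) was tested with and without 30 min preincubation. IC50 was taken from percent activity remaining versus vehicle, averaged over two independent experiments. A >2-fold IC50 shift after preincubation was the threshold for time-dependent inhibition.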

[19] = Negative allosteric modulation of human GluN1a/GluN2B receptor expressed in CHO cells assessed as inhibition of glutamate and glycine-induced calcium flux preincubated for 5 mins followed by glutamate and glycine addition and measured after 5 mins by calcium 5 dye based FLIPR assay; type: cell-based; summary of the method: as §3
[20] = Tmax in Sprague-Dawley rat at 250 mg/kg, po administered via gavage after 24 hrs using nanosuspension formulation by LC-MS/MS analysis; type: ADME, organism-based; conditions: in vivo
Summary of the method: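 Single oral gavage of a nanosuspension (API:polymer 4:1), diluted with vehicle on the dosing day, at 100, 250 or 500 mg/kg to male Sprague Dawley rats, 3 per dose. Plasma was sampled from 0.5 to 24 h.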

[21] = AUC (0 to 24 hrs) in Sprague-Dawley rat at 250 mg/kg, po administered via gavage after 24 hrs using nanosuspension formulation by LC-MS/MS analysis; type: ADME, organism-based; parameters: route oral, dose 250 mg/kg, time <=24; conditions: in vivo; summary of the method: as §1
[22] = Cmax in Sprague-Dawley rat brain at 3 mg/kg, po after 2 hrs by LC-MS/MS analysis; type: ADME, organism-based; parameters: route oral, dose 3 mg/kg, time 2 hrs
Summary of the method: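 Oral dose of 3 mg/kg in 20% HP-β-CD to rats. Brain concentration was measured alongside ex vivo GluN2B occupancy over a 6 h time course (0.5, 2 and 6 h), n=2.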

Cn1c(=O)n(CC(=O)N2CCC2)c2cc(-c3ccc(C(F)(F)F)s3)cnc21
Cmax [1]: 12500 ng/mL | microsomal CLint at 1 µM [2]: 16.6 µL/min/mg | Ki [3]: 15 nM | Cmax [4]: 9000 ng/mL | Cmax [5]: 18300 ng/mL | Cmax [6]: 479 ng/mL | Tmax [7]: 2.7 h | Occ [8]: 76% | IC50 [9]: > 10000 nM | clearance [10]: 17 mL/min/kg | AUC(0-inf) [11]: 277 ng·h/mL | Tmax [12]: 0.25 h | Ratio [13]: 31 | Ratio [14]: 6 | concentration at 0.5 h [15]: 13.8 ng/mL | AUC(0-inf) [16]: 1830 ng·h/mL | IC50 [17]: > 50000 nM | TDI [18]: Not Active | IC50 [19]: 31 nM | Tmax [20]: 2.7 h | AUC(0-t) [21]: 86400 ng·h/mL | Cmax [22]: 765 ng/g
